# Experimental data collected from several papers.
# Compare with care: the assays were run in different laboratories.
# Sample: plasma
# Route: oral
Compound,system,conditions,Vd/F [L]
CCOc1ccc(Cc2cc([C@@H]3O[C@H](CO)[C@@H](O)[C@H](O)[C@H]3O)ccc2Cl)cc1,human,"10 mg, multiple doses, steady state",320
N#CN1C[C@H](n2nc(-c3ccc(Oc4ccc(Cl)cn4)cc3)c(C(N)=O)c2N)CCC12CC2,human,"600 mg, fed",1230
Cc1cc(Nc2cc(N3CCN(C)CC3)nc(/C=C/c3ccccc3)n2)n[nH]1,human,"120 mg/m², multiple doses, patients",847
c1cnc2ccc(Nc3nc(NC4CC4)c4nc[nH]c4n3)cc2c1,human,"400 mg/m², patients",546
C[C@@H](c1ccc2nccn2c1)n1nnc2ncc(-c3cnn(C)c3)nc21,human,200 mg,310
CO[C@H]1CC[C@H](N2C(=O)CNc3ncc(-c4ccc(C(C)(C)O)nc4)nc32)CC1,human,"7.5 mg, patients",235
COc1ccc([C@@H]2CN(C(=O)[C@@H](O)CO)C[C@@]2(C)[C@@H](C)O)cc1OC1CN(c2ccc(C)cn2)C1,human,"0.5 mg, single dose, healthy volunteers",40.7
COc1cc(C(=O)NC2CCN(C)CC2)c(F)cc1Nc1ncc(C(F)(F)F)c(Oc2cccc3c2C(=O)N(C)C3)n1,human,"50 mg, single dose, patients",581
C[C@@]1(c2cc(NC(=O)c3ccc(C#N)cn3)ccc2F)C=CSC(N)=N1,human,"30 mg, single dose",276
CC(C)(Sc1ccncc1-c1ccc(C#N)c2ccccc12)C(=O)O,male human,"20 mg, single dose, fed, healthy volunteers",531
